Measured values from ChEMBL document CHEMBL2375264, “Potent naphthoquinones against antimony-sensitive and -resistant Leishmania parasites: synthesis of novel α- and nor-α-lapachone-based 1,2,3-triazoles by copper-catalyzed azide-alkyne cycloaddition” (Eur J Med Chem, 2013).

How the values were obtained:
Leishmania infantum [1] = experiment: Antileishmanial activity against antimony-sensitive Leishmania infantum MCAN/BR/2002/BH400 promastigote infected in Swiss mouse peritoneal macrophages after 72 hrs; assay type: functional, organism-based; settings: MCAN/BR/2002/BH400, 72 h
Method in brief: (§1)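 Promastigotes of Sb(III)-sensitive and -resistant lines (resistant to Sb(III) up to 2700), maintained at 25 °C, pH 7.0, in α-MEM with 10% heat-inactivated FBS, kanamycin, ampicillin, L-glutamine, hemin and biopterin. Drugs dissolved in DMSO, diluted in α-MEM across a concentration range, final DMSO ≤0.2%.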

Leishmania infantum [2] = experiment: Antileishmanial activity against antimony-resistant Leishmania infantum MCAN/BR/2002/BH400 promastigote infected in Swiss mouse peritoneal macrophages after 72 hrs; assay type: functional, organism-based; settings: MCAN/BR/2002/BH400, 72 h; method in brief: as §1
[3] = Cytotoxicity against Swiss mouse peritoneal macrophages after 24 hrs by MTT assay; assay type: cell-based, Peritoneal macrophage cell
Method in brief: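 Macrophages from peritoneal lavage of Swiss mice with cold FBS-free RPMI-1640. Cells seeded at 4.0 × 10⁶/mL, adhered 1 h, non-adherent cells washed off. Compounds were DMSO stocks diluted in medium over a concentration range, final DMSO ≤0.2%. Viability read by MTT (5 mg/mL solution, 4 h further incubation). CC50 taken as the 50% cytotoxic concentration.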

Leishmania amazonensis [4] = experiment: Ratio of potassium antimonyl tartrate IC50 to compound IC50 for antimony-sensitive Leishmania amazonensis MHOM/BR/1989/BA199 promastigote infected in Swiss mouse peritoneal macrophages; assay type: functional
Leishmania infantum [5] = experiment: Ratio of potassium antimonyl tartrate IC50 to compound IC50 for antimony-sensitive Leishmania infantum MCAN/BR/2002/BH400 promastigote infected in Swiss mouse peritoneal macrophages; assay type: functional
Leishmania amazonensis [6] = experiment: Antileishmanial activity against antimony-sensitive Leishmania amazonensis MHOM/BR/1989/BA199 promastigote infected in Swiss mouse peritoneal macrophages after 72 hrs; assay type: functional, organism-based; settings: MHOM/BR/1989/BA199, 72 h; method in brief: as §1
[7] = Selectivity index, ratio of CC50 for Swiss mouse peritoneal macrophages to IC50 for antimony-resistant Leishmania infantum MCAN/BR/2002/BH400 promastigote; assay type: functional
Method in brief: (§2)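 SI = CC50/IC50. CC50 comes from Swiss mouse peritoneal macrophages, harvested by lavage with cold RPMI-1640 lacking FBS. Cells seeded at 4.0 × 10⁶/mL, allowed to adhere 1 h, then washed free of non-adherent cells. Viability read by MTT (5 mg/mL stock, 4 h).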

[8] = Selectivity index, ratio of CC50 for Swiss mouse peritoneal macrophages to IC50 for antimony-sensitive Leishmania amazonensis MHOM/BR/1989/BA199 promastigote; assay type: functional
Method in brief: (§3)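 SI = CC50 / IC50. CC50 is from Swiss mouse peritoneal macrophages, read by MTT after lavage and 1 h adherence. […] Promastigotes grown in α-MEM with 10% heat-inactivated FBS, hemin and biopterin, pH 7.0, 25 °C. DMSO ≤0.2% final. Triplicate.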

[9] = Selectivity index, ratio of CC50 for Swiss mouse peritoneal macrophages to IC50 for antimony-sensitive Leishmania infantum MCAN/BR/2002/BH400 promastigote; assay type: functional; method in brief: as §3
[10] = Selectivity index, ratio of CC50 for Swiss mouse peritoneal macrophages to IC50 for antimony-resistant Leishmania amazonensis MHOM/BR/1989/BA199 promastigote; assay type: functional; method in brief: as §2
Leishmania amazonensis [11] = experiment: Antileishmanial activity against antimony-resistant Leishmania amazonensis MHOM/BR/1989/BA199 promastigote infected in Swiss mouse peritoneal macrophages after 72 hrs; assay type: functional, organism-based; settings: MHOM/BR/1989/BA199, 72 h; method in brief: as §1

Which results are given for `O=C1C=C(n2cc(-c3ccccc3)nn2)C(=O)c2ccccc21`?
IC50 (Leishmania infantum [1]): 21.6 µM; IC50 (Leishmania infantum [2]): 17.2 µM; CC50 at 24 h [3]: 10.2 µM; Ratio IC50 (Leishmania amazonensis [4]): 2.2; Ratio IC50 (Leishmania infantum [5]): 2; IC50 (Leishmania amazonensis [6]): 16.7 µM; Ratio CC50/IC50 [7]: 0.59; Ratio CC50/IC50 [8]: 0.61; Ratio CC50/IC50 [9]: 0.47; Ratio CC50/IC50 [10]: 1.28; IC50 (Leishmania amazonensis [11]): 7.94 µM

Which IC50 (Leishmania infantum [1]) does the source give for `COc1ccc(-c2cn(C3=CC(=O)c4ccccc4C3=O)nn2)cc1` here?
Its IC50 is 15.8 µM.

What about the IC50 (Leishmania infantum [2]) of the same molecule?
The IC50 was 18.6 µM.

What about the CC50 at 24 h [3] of the same molecule?
The CC50 at 24 h was 16.8 µM.

And the “Ratio IC50” value (Leishmania amazonensis [4])?
The value was 2.2.

What about the “Ratio IC50” value (Leishmania infantum [5]) of the same molecule?
Its value is 2.

What about the IC50 (Leishmania amazonensis [6]) of the same molecule?
The IC50 was 34.3 µM.

What about the “Ratio CC50/IC50” value [7] of the same molecule?
Its value is 0.9.

And the “Ratio CC50/IC50” value [8]?
The value was 0.49.

What about the “Ratio CC50/IC50” value [9] of the same molecule?
Its value is 1.06.

And the “Ratio CC50/IC50” value [10]?
Its value is 0.68.

And the IC50 (Leishmania amazonensis [11])?
Its IC50 is 24.5 µM.

For `O=C1C=C(n2cc(-c3ccc(Br)cc3)nn2)C(=O)c2ccccc21`, which IC50 (Leishmania infantum [1]) is on record?
Its IC50 is 17.2 µM.

And the IC50 (Leishmania infantum [2])?
Its IC50 is 14.1 µM.

What about the CC50 at 24 h [3] of the same molecule?
Its CC50 at 24 h is 21.4 µM.

What about the “Ratio IC50” value (Leishmania amazonensis [4]) of the same molecule?
The value was 2.2.

What about the “Ratio IC50” value (Leishmania infantum [5]) of the same molecule?
Its value is 2.

And the IC50 (Leishmania amazonensis [6])?
The IC50 was 57.8 µM.

What about the “Ratio CC50/IC50” value [7] of the same molecule?
Its value is 1.52.

And the “Ratio CC50/IC50” value [8]?
The value was 0.37.

And the “Ratio CC50/IC50” value [9]?
Its value is 1.24.

What about the “Ratio CC50/IC50” value [10] of the same molecule?
The value was 0.43.

What about the IC50 (Leishmania amazonensis [11]) of the same molecule?
The IC50 was 50.1 µM.

With `Cc1ccc(-c2cn(C3=CC(=O)c4ccccc4C3=O)nn2)cc1` as the molecule, how does the IC50 (Leishmania infantum [1]) read?
The IC50 was 8.8 µM.

And the IC50 (Leishmania infantum [2])?
The IC50 was 13.6 µM.

What about the CC50 at 24 h [3] of the same molecule?
Its CC50 at 24 h is 15.2 µM.

What about the “Ratio IC50” value (Leishmania amazonensis [4]) of the same molecule?
The value was 2.2.

What about the “Ratio IC50” value (Leishmania infantum [5]) of the same molecule?
Its value is 2.

What about the IC50 (Leishmania amazonensis [6]) of the same molecule?
Its IC50 is 21.2 µM.

What about the “Ratio CC50/IC50” value [7] of the same molecule?
Its value is 1.12.

And the “Ratio CC50/IC50” value [8]?
Its value is 0.71.

What about the “Ratio CC50/IC50” value [9] of the same molecule?
The value was 1.72.

And the “Ratio CC50/IC50” value [10]?
Its value is 1.1.

What about the IC50 (Leishmania amazonensis [11]) of the same molecule?
Its IC50 is 13.8 µM.
